# High-throughput results deposited in PubChem BioAssay by several laboratories.
# Beta cell apopt – inhibitors of cytokine-induced beta cell apoptosis, primary screen, luminescence. 0.8% of 300,000 active. INS-1E cytokine-induced death, ATP luminescence, 48 h; percent of positive-control rescue, neutral wells zero. protection from apoptosis, % (concentration not given with the values). AID 435005, 2010;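 active means Every replicate reaches about 75%, or at least half do and their mean reaches it too, limit read from the data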;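 further: 0% = cytokine-treated negative control wells and 100% = positive control rescue; higher means more ATP so stronger rescue from cytokine killing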
# Mdm2-MdmX inh – inhibitors of human Mdm2-MdmX association, primary screen, cell-based, luminescence, split luciferase, SaOS-2, uHTS; 3% of 330,000 active; SaOS-2 split-luciferase Mdm2/MdmX complementation; Protein Mdm4 (Homo sapiens) + E3 ubiquitin-protein ligase Mdm2 (Homo sapiens), …; inhibition, % at 8 µM;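 active means inhibition of at least 50% at 8 µM in the primary screen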
# Target sequence (O15151 whole entry, looked up): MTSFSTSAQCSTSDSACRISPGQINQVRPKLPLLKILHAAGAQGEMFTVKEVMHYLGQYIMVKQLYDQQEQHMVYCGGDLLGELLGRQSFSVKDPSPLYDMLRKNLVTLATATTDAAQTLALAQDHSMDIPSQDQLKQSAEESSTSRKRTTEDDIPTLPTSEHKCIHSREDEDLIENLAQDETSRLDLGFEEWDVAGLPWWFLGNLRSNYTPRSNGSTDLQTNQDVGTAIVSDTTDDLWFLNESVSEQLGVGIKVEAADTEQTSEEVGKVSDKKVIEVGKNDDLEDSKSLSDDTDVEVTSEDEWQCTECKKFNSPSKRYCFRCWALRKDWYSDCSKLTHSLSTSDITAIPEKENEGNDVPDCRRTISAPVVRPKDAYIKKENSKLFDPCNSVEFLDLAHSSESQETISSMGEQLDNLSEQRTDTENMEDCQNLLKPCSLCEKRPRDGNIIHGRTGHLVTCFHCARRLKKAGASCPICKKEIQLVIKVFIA
# Target sequence (Q00987 whole entry, looked up): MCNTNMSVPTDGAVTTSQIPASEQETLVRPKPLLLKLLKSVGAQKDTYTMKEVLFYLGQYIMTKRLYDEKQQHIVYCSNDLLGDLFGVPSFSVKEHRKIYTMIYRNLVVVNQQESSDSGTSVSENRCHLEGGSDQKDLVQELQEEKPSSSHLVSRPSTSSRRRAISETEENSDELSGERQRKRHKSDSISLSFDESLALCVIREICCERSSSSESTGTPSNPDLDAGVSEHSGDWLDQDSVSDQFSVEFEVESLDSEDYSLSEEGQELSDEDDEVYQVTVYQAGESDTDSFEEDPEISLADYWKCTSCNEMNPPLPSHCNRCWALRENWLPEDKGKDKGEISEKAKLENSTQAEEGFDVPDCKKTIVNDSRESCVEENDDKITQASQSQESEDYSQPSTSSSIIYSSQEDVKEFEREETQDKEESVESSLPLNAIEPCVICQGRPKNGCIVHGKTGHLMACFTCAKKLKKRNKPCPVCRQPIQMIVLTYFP
# XBP1 UPR activ – activators of adaptive XBP1 UPR arm, primary screen, cell-based, CHO-XBP1 luciferase reporter, luminescence, uHTS; IRE1-XBP1 UPR activation; percent of tunicamycin response, DMSO as zero; activation, % at 20 µM; 0.33% of 330,000 active; AID 463104, 2010;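 active means versus positive control, 20 µM dose yields 30% or more activation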;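 further: 100% = tunicamycin at 10 µg/mL and 0% = DMSO only wells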
#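 Material: CHO-XBP1 cells stably carrying IRE1-XBP1-driven luciferase reporter / Amount: 1000 cells per well / Compound: 20 µM, 1% DMSO / Times: 6 h treatment, 37 °C / Detection: luciferase luminescence / Measure: % activation of reporter signal versus tunicamycin and DMSO controls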
# T cruzi repl – inhibitors of intracellular T. cruzi growth, primary screen, luminescence, NIH3T3 host cells | inhibition, % (no concentration beside the values) | AID 1885, 2009 | 1.4% of 300,000 active | T. cruzi beta-gal in NIH3T3, 90 h;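 active means mean inhibition across valid replicates above about 55%, limit read from the data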;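 further: signal also drops with host cell toxicity which is not excluded here; 0% = plate median of DMSO wells and 100% = zero luminescence signal; higher percent means less beta-gal luminescence so fewer parasites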
#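 compound dosing = single 50 nL compound addition per well in DMSO | material = NIH/3T3 host cells with β-galactosidase reporter T. cruzi | input = 5,000 host fibroblasts per well | timing = ≥90 h infection period, 3 h prior cell attachment | read-out basis = percent inhibition of parasite-derived β-gal signal | detection = GalScreen β-gal luminescence, detergent lysis, 60 min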
# CSC inhib – cancer stem cell viability inhibitors, primary screen, luminescence; cancer stem cell-like cells viability; inhibition, % at 7.5 µM; 1.1% of 300,000 active; AID 2717, 2010; in the data active means inhibition above about 75%; tested in HMLE shEcad cells
# UPR CHOP act – activators of apoptotic CHOP UPR arm, primary screen, cell-based, CHO-CHOP luciferase reporter, luminescence, uHTS; UPR activation; percent of tunicamycin response over DMSO baseline; 0.34% of 330,000 active; AID 449763, 2010; activation, % at 10 µM;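 active means at 10 µM dose, activation of 40% or more, normalized to positive control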;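 further: 100% = tunicamycin at 10 µg/mL and 0% = DMSO alone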
#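 System: CHO-CHOP luciferase reporter cell line; amount: 500 cells/well; buffer or medium: F12 medium containing 10% fetal bovine serum; incubation: 6 h compound exposure at 37 °C after overnight seeding; measured by: luciferase luminescence after 10 min with Steady-Glo reagent; evaluation: % reporter activation, DMSO baseline versus tunicamycin full activation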
# Mdm2-MdmX conf – Mdm2-MdmX complex disruptors, retested hits, confirmation, luminescence, single concentration; inhibition, % at 8 µM; shares compounds with Mdm2-MdmX inh; Mdm2-MdmX binding, luminescent assay; 55% of 10,000 active; AID 489028, 2010; in the data active means inhibition above about 40%
# Full FLuc ctr – full-length luciferase signal inhibition, confirmation, counter-screen for Mdm2/MdmX interaction inhibitor project, cell-based, single concentration, SaOS-2; shares compounds with Mdm2-MdmX inh; SaOS-2 full-length luciferase counterscreen, luminescence; inhibition, % at 8 µM; 77% of 6,200 active; AID 504607, 2011;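 active means mean inhibition at 8 µM reaching about 37%, which flags the compound as non-specific, limit read from the data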;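 further: p53-null SaOS-2 cells with luciferase driven by a doxycycline-inducible promoter; compound on cells about two nights before reading with doxycycline added after day one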
# Active calls of the source: *; · = not tested or not shown. Shown are actives, neighbours in structure and some others; about 5% of the full set was active somewhere.
SMILES,Beta cell apopt,Mdm2-MdmX inh,XBP1 UPR activ,T cruzi repl,CSC inhib,UPR CHOP act,Mdm2-MdmX conf,Full FLuc ctr
CCC1(c2ccccc2)ON(c2c(Br)cccc2Br)C1=O (stereo not drawn),-8,93*,-1,·,43,6,91*,47*
CCN(CC)CCOc1ccc(/C(=C(/Cl)c2ccccc2)c2ccccc2)cc1,33,69*,0,40,101*,2,32,76*
c1ccc2c(Nc3ccc4c(c3)OCCO4)c3c(nc2c1)CCCC3,-3,70*,-3,44,-7,0,59*,85*
COc1ccc(NC(=O)NCCCN2CCC(Cc3ccccc3)CC2)cc1,7,10,0,6,8,0,·,·
CCn1c(O)c(N=NC(=O)CNc2cccc(C)c2)c2ccccc21,3,40,-3,2,-20,-2,·,·
O=C(CCC1CCCCC1)NCc1ccccn1,-11,23,1,-18,-9,2,·,·
O=C(Nc1ccc(-c2nc3ccccc3[nH]2)cc1)c1ccc2c(c1)OCO2,33,90*,12,4,-9,13,67*,29
C=C(NC(=O)C(=C)NC(=O)c1csc(C2=NC3c4csc(n4)C4NC(=O)c5csc(n5)C([C@@](C)(O)C(C)O)NC(=O)C5CSC(=N5)/C(=C\C)NC(=O)C(C(C)O)NC(=O)c5csc(n5)[C@]3(CC2)NC(=O)C(C)NC(=O)C(=C)NC(=O)C(C)NC(=O)C(C(C)CC)NC2C=Cc3c(C(C)O)cc(nc3C2O)C(=O)OC4C)n1)C(N)=O (stereo partly drawn),-9,94*,30,·,80*,15,56*,58*
Cc1cc(C)c(S(=O)(=O)/N=C2\C=C(Nc3ccc(C(=O)O)cc3)C(=O)c3ccccc32)c(C)c1,113*,78*,-10,17,·,36,68*,51*
CN1C(=O)Nc2cccc3cccc1c23,3,52*,4,-5,6,-1,25,·
CC(C)NC(=O)Nc1ccc2c(c1)C(=O)N([C@H](C)CO)C[C@H](C)[C@@H](CN(C)S(=O)(=O)c1cn(C)cn1)O2,1,-12,1,·,-22,2,·,·
CSc1ncccc1C(=O)OCC(=O)N(C)c1c(N)n(Cc2ccccc2)c(=O)[nH]c1=O,-4,-14,-1,-2,1,2,·,·
COC(=O)c1[nH]c2c(c1C)C(=O)CC(c1cc(OC)ccc1OC)C2 (stereo not drawn),8,48,1,4,55,-2,·,·
CCOC(=O)/C=C/C(=O)Nc1ccc(Oc2ccccc2)cc1,-10,56*,7,-39,31,9,55*,24
C=CCNc1nc2c(c(=O)[nH]c(=O)n2C)n1CC(O)COc1ccc2ccccc2c1 (stereo not drawn),·,59*,-4,3,·,2,20,·
O=C(Nc1ccc(F)cc1)Nc1cc(OCC(F)(F)F)cc(OCC(F)(F)F)c1,106*,89*,4,44,51,27,90*,52*
O=C(CCl)N(Cc1ccccc1)c1ccccc1,-4,96*,-6,48,6,10,96*,55*
CCN1CCCC1CN(Cc1cc2ccc(C)cc2[nH]c1=O)C(=S)Nc1ccc(OC)cc1 (stereo not drawn),-10,-8,0,15,-12,0,·,·
COc1cc(C2=NOC(C(=O)NCc3ccc(F)cc3)C2)cc(OC)c1OC (stereo not drawn),22,61*,11,-5,·,-1,58*,83*
N#CC1=C(N)OC2=C(CC/C2=C\c2ccccc2Cl)C1c1ccccc1Cl (stereo not drawn),-7,66*,3,3,67,2,7,·
CCOCc1c(C(=O)NCc2ccccc2CN2CCCC2)oc2ccccc12,-2,10,-1,·,0,-1,·,·
COCCn1c(=NC(=O)c2sc3ccccc3c2Cl)sc2cc(S(N)(=O)=O)ccc21,5,41,-1,28,6,-1,·,·
CC(C)C[C@@H](C(=O)NC1CCN(Cc2ccccc2)CC1)N1C(=O)N2CCc3c([nH]c4ccccc34)[C@@]2(C)C1=O,7,60*,-1,65*,12,1,46*,58*
CCOC(=O)[C@H]1[C@H]2COc3cc(OC)ccc3[C@@H]2N2C(=O)N(c3cccc(Cl)c3)C(=O)[C@@]12C,3,-19,-2,1,34,-2,·,·
CCOc1ccc(C(C(=O)NC2CCCC2)N(CCCO)C(=O)c2ccc(-c3ccccc3)[nH]2)cc1 (stereo not drawn),4,-7,1,-1,·,4,·,·
SMILES,Beta cell apopt,Mdm2-MdmX inh,XBP1 UPR activ,T cruzi repl,CSC inhib,UPR CHOP act,Mdm2-MdmX conf,Full FLuc ctr
O=C(NCCCn1ccnc1)c1cccc(Br)c1,-2,-39,-5,-2,-2,3,·,·
COc1ccc(Cl)cc1C(=O)CSc1nnnn1C1CCCC1,1,6,1,·,-2,1,·,·
Cc1ccc(NC(=O)CSc2nc3ccccc3c(=O)n2CCCN2CCCCC2)cc1Cl,29,100*,5,56*,20,2,78*,55*
Cc1ccc(C(=O)COc2cc(O)c3c(=O)cc(-c4ccccc4)oc3c2)cc1,-5,62*,-2,-8,-11,2,8,·
COc1cc(C(C(=O)NC(C)(C)C)N(C(=O)CNC(=O)c2cccs2)c2cccnc2)cc(OC)c1OC (stereo not drawn),1,31,-3,-4,-2,2,·,·
Cc1cccc(N/C(N)=N/c2nc(CSc3ccc(Cl)cc3)cc(=O)[nH]2)c1,13,68*,38*,-29,7,17,7,·
C=CC[C@@H](CC(=O)N[C@H](CO)Cc1ccccc1)C(=O)N[C@@H](COC(=O)[C@@H](CC=C)Cc1ccc(F)cc1)Cc1ccccc1,60,70*,3,·,4,3,16,·
Cc1ccc(C(C(=O)NCc2ccccc2)N(Cc2cccs2)C(=O)c2ccc3c(c2)OCCO3)cc1 (stereo not drawn),8,79*,4,14,44,3,78*,69*
C[C@@H](c1ccccc1)N1C[C@H]2CCCN2c2cc(Br)ccc2S1(=O)=O,·,54*,-2,·,·,2,42*,41*
C[C@H](CO)N1C[C@H](C)[C@@H](CN(C)Cc2ccc(C(=O)O)cc2)Oc2ccc(NS(=O)(=O)c3cn(C)cn3)cc2C1=O,2,2,-2,·,·,0,·,·
O=C(Nc1ccc(N2CCN(C(=O)c3ccco3)CC2)cc1)c1ccc2c(c1)OCO2,1,10,-1,-13,-9,-1,·,·
CCOC(=O)c1ccc(N=C2S/C(=C\c3cc(C)n(-c4cccnc4)c3C)C(=O)N2C)cc1,-18,66*,-3,2,1,-2,4,·
COc1cccc(C2c3[nH]c4ccccc4c3C[C@H]3C(=O)N(C4CC4)CC(=O)N23)c1 (stereo partly drawn),-6,11,-2,-4,1,1,·,·
CCC(C)NC(=O)CNC(=S)N(Cc1ccccc1F)C1CCCCC1 (stereo not drawn),-5,7,-5,15,1,1,·,·
